Reference: PMC2899701 (Lipids, 2009)
Values after ≈ are worked out from the molar mass of the structure shown. Read-outs that look alike come from different tables or passages of the source.

Key:
[1] = test system: L. donovani promastigotes; details: at levels of 100 μg/mL; cited from earlier work
[2] = test system: L. donovani promastigotes; type: cell-based, Leishmania donovani (MHOM/ET67/L82 strain); details: for L. donovani promastigotes EC50: 48 h incubation, fatty acids in DMSO 0.6 to 25 μg/ml; for Effectiveness towards L. donovani (in words): promastigotes; for Therapeutic index IC50/EC50: IC50 murine macrophages / EC50 L. donovani promastigotes; for EC50: 48 h, read-out: L. donovani promastigotes EC50
Procedure, shortened: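 L. donovani MHOM/ET67/L82 promastigotes propagated in defined medium 199 with 10% heat-inactivated FCS, penicillin (50 U/ml) and streptomycin (50 µg/ml). Cultures given test fatty acids in DMSO over 0.6 to 25 µg/ml for 48 h. Cell population counted by Coulter counter; IC50/EC50 derived from the concentration series.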

[3] = test system: Murine macrophages (RAW 264.7); assay: Toxicity to murine macrophages; type: cell-based; details: for Murine macrophages IC50: RAW 264.7, 48 h incubation, alamarBlue; for IC50: RAW264.7, 48 h, read-out: Murine macrophages IC50
Procedure, shortened: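 RAW 264.7 murine macrophages grown at 37 °C in RPMI 1640 with 10% FCS, penicillin (50 U/ml) and streptomycin (50 µg/ml). Cells exposed 48 h to a range of test compound concentrations (0.3 to 100 µg/ml, DMSO vehicle). Viability read with alamarBlue dye per manufacturer's protocol; IC50 derived from concentration series.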

[4] = target: leishmania DNA topoisomerase IB (LdTopIB) (Leishmania donovani, UniProt A0A3Q8IHS4+Q8WQM6); assay: DNA relaxation assay with recombinant LdTopIB; type: biochemical; details: concentrations as high as 1mM (gel not shown)
[5] = test system: L. donovani promastigotes; details: cited from earlier work

With CCCCCCCCCCCC(=O)O [n-dodecanoic, n-dodecanoic acid] as the compound, how does the “Inhibition of the motility of L. donovani promastigotes (in words)” value (shortened to “Inhibition of the motility … (in words)”) [1] read?
Its value is “inhibited the motility”.

With CCCCCCCCCCCCCCCCOP(=O)([O-])OCC[N+](C)(C)C [miltefosine] as the compound, how does the IC50 ([2]; Leishmania donovani, read-out: IC50 against L. donovani) read?
Its IC50 is 790 nM.

And the EC50 ([3]; Mus musculus, RAW264.7, read-out: EC50 against murine macrophages)?
Its EC50 is 1950 nM.

For CCCCCCCCCCCCCCCCCCCC(=O)O [Icosanoic (20:0), n-icosanoic acid], which “L. donovani promastigotes EC50” value [2] is on record?
The value was greater than 25 µg/mL.

And the “Effectiveness towards L. donovani (in words)” value [2]?
Its value is “not effective”.

What about the “Murine macrophages IC50” value [3] of the same compound?
Its value is 21.93 ± 2.61 µg/mL.

What about the “Inhibition of the LdTOPIB enzyme (in words)” value [4] of the same compound?
Its value is “did not inhibit the enzyme”.

For CCCCCCCC/C=C\CCCCCCCC(=O)O [oleic acid], which “MIC against L. donovani promastigotes” value [5] is on record?
The value was 90 µM (≈ 25.4 µg/mL).

And the “Inhibition of the motility … (in words)” value [1]?
The value was “had no effect”.

Which “Therapeutic index IC50/EC50” value [2] does the source give for CCCCCCCCCCC#CCCCCC(=O)O [Compound 1a, 6-Heptadecynoic acid] here?
Its value is 0.85.

What about the EC50 ([2]; Leishmania donovani) of the same compound?
The EC50 was 6.67 ± 1.42 µg/mL (≈ 25 µM).

What about the IC50 ([3]; Mus musculus) of the same compound?
The IC50 was 5.66 ± 0.92 µg/mL (≈ 21.2 µM).

What does the source list for CCCCCCCCCC/C=C\CCCCC(=O)O [Compound 6a, (6Z)-Heptadecenoic acid]?
L. donovani promastigotes EC50 [2]: > 25 µg/mL; Murine macrophages IC50 [3]: 11.86 ± 1.63 µg/mL

Which “MIC against L. donovani promastigotes” value [5] does the source give for CCCCCCCCCC(=O)O [n-Decanoic acid] here?
The value was 1390 µM (≈ 239 µg/mL).

What about the “Inhibition of the motility … (in words)” value [1] of the same compound?
The value was “inhibited the motility”.

For CCCCCCCCCCCCCCCC(=O)O [n-hexadecanoic acids, n-hexadecanoic acid], which “Inhibition of the motility … (in words)” value [1] is on record?
Its value is “inhibited the motility”.

Which results are given for CCCCCCCCCCCCCC#CCCCCC(=O)O [Compound 1b, 6-Icosynoic acid]?
Therapeutic index IC50/EC50 [2]: 4.82; EC50 ([2]; Leishmania donovani): 1.11 ± 0.28 µg/mL (≈ 3.6 µM); IC50 ([3]; Mus musculus): 5.35 ± 2.14 µg/mL (≈ 17.3 µM)

With CCCCCCCCCCCCC/C=C\CCCCC(=O)O [Compound 6b, (6Z)-Icosenoic acid] as the compound, how does the “L. donovani promastigotes EC50” value [2] read?
Its value is 5.67 ± 1.07 µg/mL.

And the “L. donovani promastigotes EC50” value ([2]; listed as (6Z)-icosenoic acid)?
Its value is 5 to 6 µg/mL.

What about the “Therapeutic index IC50/EC50” value [2] of the same compound?
Its value is 4.97.

And the “Murine macrophages IC50” value [3]?
Its value is 28.20 ± 7.54 µg/mL.

For CCCCCCCCCCCCCCCCCC(=O)O [octadecanoic acid], which “MIC against L. donovani promastigotes” value [5] is on record?
The value was 180 µM (≈ 51.2 µg/mL).

What does the source list for CCCCCCCCCCCCCCCCC(=O)O [Heptadecanoic (17:0), n-heptadecanoic acid]?
L. donovani promastigotes EC50 [2]: > 25 µg/mL; Effectiveness towards L. donovani (in words) [2]: not effective; Murine macrophages IC50 [3]: 14.18 ± 7.48 µg/mL; Inhibition of the LdTOPIB enzyme (in words) [4]: did not inhibit the enzyme
